Data taken from ChEMBL document CHEMBL1123696, “1H NMR study of degradation mechanisms of oxacephem derivatives with various 3'-substituents in alkaline solution” (J Med Chem, 1987).

Tests used:
Type in all cases: ADME
[1] = Pseudo first order rate constant of the beta-lactam ring cleavage determined from 1H NMR spectra
In short: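 Oxacephem (about 1×10^-2 M initial) in 0.2 M deuteriated carbonate buffer, pD 10.4, μ = 0.5, held at 35 ± 0.5 °C. β-Lactam loss followed by 1H NMR with 64 acquisitions per spectrum. Pseudo-first-order constant from regression of residual oxacephem fraction against time in hours.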

[2] = Pseudo first order rate constant of the beta-lactam ring cleavage determined from UV spectra (pH 10, 35 degree C)
In short: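 Oxacephem at about 7.5×10^-5 M initial in 0.008 M carbonate buffer, μ = 0.1, 35.0 ± 0.2 °C. Loss of UV absorbance near 260 nm recorded continuously over time. Pseudo-first-order constant for β-lactam cleavage obtained by the Guggenheim method.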

[3] = Pseudo first order rate constant of the beta-lactam ring cleavage determined from 1H NMR spectra; value is corrected for parallel correction.
In short: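 Degradation in 0.2 M deuteriated carbonate buffer, pD 10.4, μ = 0.5, 35 °C, oxacephem about 1×10^-2 M. Time courses of parent and products were recorded by 1H NMR. Rate constants came from kinetic analysis of a parallel-reaction scheme fitted to the experimental curves, which separates the OH− contribution to β-lactam cleavage.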

k obs [1] [h⁻¹] | k obs [2] [h⁻¹] | k obs [3] [h⁻¹] | Structure (SMILES)
0.45 | 0.23 | – | CO[C@@]1(NC(=O)Cc2ccccc2)C(=O)N2C(C(=O)[O-])=C(COC(N)=O)COC21.[Na+] (some centres undefined)
0.192 | 0.204 | – | CO[C@@]1(NC(=O)Cc2ccccc2)C(=O)N2C(C(=O)[O-])=C(CSc3nnnn3C)CO[C@@H]21.[Na+]
0.164 | 0.139 | – | CO[C@@]1(NC(=O)Cc2ccccc2)C(=O)N2C(C(=O)[O-])=C(CO)CO[C@@H]21.[Na+]
0.204 | 0.144 | – | COCC1=C(C(=O)[O-])N2C(=O)[C@](NC(=O)Cc3ccccc3)(OC)[C@H]2OC1.[Na+]
1.39 | 1.26 | – | CO[C@@]1([N-]C(=O)Cc2ccccc2)C(=O)N2C(C(=O)[O-])=C(C[n+]3ccccc3)CO[C@@H]21.[Na+]
0.289 | 0.234 | – | CO[C@@]1(NC(=O)Cc2ccccc2)C(=O)N2C(C(=O)[O-])=C(CC#N)CO[C@@H]21.[Na+]
0.255 | 0.285 | 0.308 | CO[C@@]1(NC(=O)Cc2ccccc2)C(=O)N2C(C(=O)[O-])=C(COC(C)=O)CO[C@@H]21.[Na+]
0.0484 | 0.0346 | – | CO[C@@]1(NC(=O)Cc2ccccc2)C(=O)N2C(C(=O)[O-])=C(C)CO[C@@H]21.[Na+]
0.11 | 0.101 | – | CO[C@@]1(NC(=O)Cc2ccccc2)C(=O)N2C(C(=O)[O-])=C(CSC)CO[C@@H]21.[Na+]
